# Published values gathered from unrelated publications.
# Lines come from different studies, so protocols differ.
# MAPK14: Mitogen-activated protein kinase 14 (MAPK14, Homo sapiens, UniProt Q16539)
# Si: Sucrase-isomaltase, intestinal (Si, Rattus norvegicus, UniProt P23739)
# Dihydrofolate reductase: Dihydrofolate reductase (Bos taurus, UniProt P00376)
Structure (SMILES),target,assay,IC50 [µM]
CC(C)(C)NS(=O)(=O)c1cccc(C(=O)N2CC3(CCC4(CC4)CC3)c3cc(NS(C)(=O)=O)ccc32)c1,"Kinesin-like protein KIFC1 (KIFC1, Homo sapiens, UniProt Q9BW19)","ATPase activity, inhibitor",> 100
c1ccc(Cc2[nH]nc(-c3ccccn3)c2-c2ccnc3ccccc23)cc1,MAPK14,"enzyme activity, inhibitor, ADP detection",5.2
CNCc1cc(-c2cc(O)ccc2OC(F)(F)F)ccc1F,"Estrogen receptor (ESR1, Homo sapiens, UniProt P03372, Y537S)","coactivator recruitment, TR-FRET",~18
COc1cc(C(=O)O)ccc1O,Si,"enzyme activity, inhibitor, absorbance",1650
NC/C(=C\F)COc1cccc(Cn2c(=S)[nH]c(=O)c3[nH]cnc32)c1,"Amine oxidase [copper-containing] 3 (Rattus norvegicus, UniProt O08590)","enzyme activity, inhibitor",0.005
N=c1sc(C(=O)c2ccc(Nc3cnccn3)cc2)nn1-c1ccccc1,Dihydrofolate reductase,"enzyme activity, inhibitor",6.49
COc1cc(C=O)ccc1O,Si,"enzyme activity, inhibitor, absorbance",1350
N=c1sc(C(=O)c2ccc(Nc3cnccn3)cc2)nn1-c1ccc([N+](=O)[O-])cc1,Dihydrofolate reductase,"enzyme activity, inhibitor",4.48
Oc1ccccc1-c1n[nH]cc1-c1ccnc2ccccc12,MAPK14,"enzyme activity, inhibitor, ADP detection",0.73
COc1ccc(N2N=C(C(C)=O)SC2=C(C#N)C(=O)c2ccc(Nc3cnccn3)cc2)cc1,Dihydrofolate reductase,"enzyme activity, inhibitor",3.82
c1ccc(-c2occc2-c2ccnc3ccccc23)nc1,MAPK14,"enzyme activity, inhibitor, ADP detection",> 30
CN1CCC(CNc2ccc3ncc(-c4cccc(OC(F)(F)F)c4)n3n2)CC1,"5-hydroxytryptamine receptor 1A (HTR1A, Homo sapiens, UniProt P08908)","cAMP, agonist",7.13
